From ChEMBL document CHEMBL1649215, “In vitro activities of trioxaquines against Schistosoma mansoni” (2009)
The source made the active and inactive calls. The rule behind the calls is not given here.

Assays:
Schistosoma mansoni [1] = experiment: Antiparasitic activity against Schistosoma mansoni adult worm assessed as reduction of body contractility and movement at 50 ug/ml
Schistosoma mansoni [2] = experiment: Antiparasitic activity against Schistosoma mansoni larva assessed as reduction of body contractility and movement at 5 ug/ml within 7 hrs; assay type: functional, organism-based
Method in brief: (§1)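 Brazilian S. mansoni maintained in Swiss OF1 mice. Schistosomula recovered 21 days after percutaneous infection with 400 cercariae, and adults 49 days after 120 cercariae. Final concentration was 5 µg/ml for larvae and 50 µg/ml for adults, in RPMI/Tween 80/DMSO (1,000/0.95/3.8). Survival was followed over time and compared by pairwise log-rank tests (α = 1%).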

Schistosoma mansoni [3] = experiment: Antiparasitic activity against Schistosoma mansoni larva assessed as reduction of body contractility and movement at 5 ug/ml; assay type: functional, organism-based
Method in brief: as §1

Schistosoma mansoni [4] = experiment: Antiparasitic activity against Schistosoma mansoni adult worm assessed as reduction of body contractility and movement at 50 ug/ml; assay type: functional, organism-based
Method in brief: as §1

Schistosoma mansoni [5] = experiment: Antiparasitic activity against Schistosoma mansoni larva assessed as reduction of body contractility and movement at 5 ug/ml
Schistosoma mansoni [6] = experiment: Antiparasitic activity against Schistosoma mansoni adult worm assessed as reduction of body contractility and movement at 50 ug/ml within 7 hrs
Schistosoma mansoni [7] = experiment: Antiparasitic activity against Schistosoma mansoni assessed as parasite death at 10 ug/ml; assay type: functional
Method in brief: (§2)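 Schistosomula (day 21) and adults (day 49) were taken from percutaneously infected Swiss OF1 mice. Compounds were serially diluted in DMSO, with the last step into RPMI containing Tween 80, and worms were exposed across a concentration and time range. Survival was recorded and groups compared by pairwise log-rank tests (α = 1%).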

Schistosoma mansoni [8] = experiment: Antiparasitic activity against Schistosoma mansoni assessed as parasite death at 5 ug/ml; assay type: functional
Method in brief: as §2

Schistosoma mansoni [9] = experiment: Antiparasitic activity against Schistosoma mansoni assessed as parasite death at 300 ug/ml; assay type: functional
Method in brief: as §2

Schistosoma mansoni [10] = experiment: Antiparasitic activity against Schistosoma mansoni assessed as parasite death at 100 ug/ml; assay type: functional
Method in brief: as §2

## Clc1ccc2c(NCCN3CCC4(CC3)OCC3(CCCC3)OO4)ccnc2c1
Schistosoma mansoni [1]
  Activity: Active
Schistosoma mansoni [2]
  Activity: Active
Schistosoma mansoni [3]
  Activity: Active
Schistosoma mansoni [4]
  Activity: Active
Schistosoma mansoni [5]
  Activity: Active
Schistosoma mansoni [6]
  Activity: Active

## CC1(C)COC2(CCC(N[C@H]3CC[C@H](Nc4ccnc5cc(Cl)ccc45)CC3)CC2)OO1 (stereo partly specified)
Schistosoma mansoni [1]
  Activity: Active
Schistosoma mansoni [2]
  Activity: Active
Schistosoma mansoni [3]
  Activity: Active
Schistosoma mansoni [4]
  Activity: Active
Schistosoma mansoni [5]
  Activity: Active
Schistosoma mansoni [6]
  Activity: Active

## O=C(C1CCCCC1)N1CC(=O)N2CCc3ccccc3C2C1 (stereo unspecified) [PRAZIQUANTEL]
Schistosoma mansoni [1]
  Activity: Active
Schistosoma mansoni [3]
  Activity: Active
Schistosoma mansoni [4]
  Activity: Active
Schistosoma mansoni [7]
  Activity: 100%
Schistosoma mansoni [5]
  Activity: Active
Schistosoma mansoni [8]
  Activity: 100%

## Clc1ccc2c(NCCN3CCC4(CC3)OCC3(CCCCC3)OO4)ccnc2c1
Schistosoma mansoni [1]
  Activity: Active
Schistosoma mansoni [3]
  Activity: Active
Schistosoma mansoni [4]
  Activity: Active
Schistosoma mansoni [5]
  Activity: Active
Schistosoma mansoni [6]
  Activity: Active

## CO[C@H]1O[C@@H]2O[C@@]3(C)CC[C@H]4[C@H](C)CC[C@@H]([C@H]1C)[C@@]24OO3 [ARTEMETHER]
Schistosoma mansoni [9]
  Activity: 100%

## Clc1ccc2c(N[C@H]3CC[C@H](NC4CCC5(CC4)OCC4(CCCC4)OO5)CC3)ccnc2c1 (stereo partly specified)
Schistosoma mansoni [10]
  Activity: 100%
Schistosoma mansoni [1]
  Activity: Active
Schistosoma mansoni [2]
  Activity: Active
Schistosoma mansoni [3]
  Activity: Active
Schistosoma mansoni [4]
  Activity: Active
Schistosoma mansoni [7]
  Activity: 100%
Schistosoma mansoni [5]
  Activity: Active
Schistosoma mansoni [6]
  Activity: Active
Schistosoma mansoni [8]
  Activity: 100%
Schistosoma mansoni [9]
  Activity: 100%

## CC1(C)COC2(CCC(N[C@H]3CC[C@H](Nc4ccnc5cc(C(F)(F)F)ccc45)CC3)CC2)OO1 (stereo partly specified)
Schistosoma mansoni [1]
  Activity: Active
Schistosoma mansoni [3]
  Activity: Active
Schistosoma mansoni [4]
  Activity: Active
Schistosoma mansoni [5]
  Activity: Active
Schistosoma mansoni [6]
  Activity: Active

## CN(C1CCC2(CC1)OCC(C)(C)OO2)[C@H]1CC[C@H](Nc2ccnc3cc(Cl)ccc23)CC1 (stereo partly specified)
Schistosoma mansoni [1]
  Activity: Active
Schistosoma mansoni [2]
  Activity: inactive
Schistosoma mansoni [3]
  Activity: Active
Schistosoma mansoni [4]
  Activity: Active
Schistosoma mansoni [5]
  Activity: Active
Schistosoma mansoni [6]
  Activity: inactive

## C[C@H]1[C@H](OC(=O)CCC(=O)O)O[C@@H]2O[C@@]3(C)CC[C@H]4[C@H](C)CC[C@@H]1[C@@]24OO3 [ARTESUNATE]
Schistosoma mansoni [9]
  Activity: 100%
